# Reference: PMC4545378 (Cancer chemotherapy and pharmacology, 2015)
# Several values for one entry are separate records, joined by “and”; a condition that tells them apart may be missing. Identical values can stand only once. Entries after “also recorded” stand apart in the source; their conditions may differ. Like-named read-outs stand apart in the source and are kept apart here.
# Tests used:
# RBCs [1] = test: BEN metabolism in 10% RBCs with ALDH and AO inhibitor; type: in vitro ADME, human; settings: for inhibition of BEN metabolism (conversion of BEN to BA) in RBC: 10% RBCs in plasma, inhibitor 150 μM
# purified human ALDH1A1 = molecular target: T1, purified human ALDH1A1 (Homo sapiens, UniProt P00352); test: Metabolism using purified ALDH isoforms: ALDH1A1; type: biochemical
# T1 sequence (P00352 1-501): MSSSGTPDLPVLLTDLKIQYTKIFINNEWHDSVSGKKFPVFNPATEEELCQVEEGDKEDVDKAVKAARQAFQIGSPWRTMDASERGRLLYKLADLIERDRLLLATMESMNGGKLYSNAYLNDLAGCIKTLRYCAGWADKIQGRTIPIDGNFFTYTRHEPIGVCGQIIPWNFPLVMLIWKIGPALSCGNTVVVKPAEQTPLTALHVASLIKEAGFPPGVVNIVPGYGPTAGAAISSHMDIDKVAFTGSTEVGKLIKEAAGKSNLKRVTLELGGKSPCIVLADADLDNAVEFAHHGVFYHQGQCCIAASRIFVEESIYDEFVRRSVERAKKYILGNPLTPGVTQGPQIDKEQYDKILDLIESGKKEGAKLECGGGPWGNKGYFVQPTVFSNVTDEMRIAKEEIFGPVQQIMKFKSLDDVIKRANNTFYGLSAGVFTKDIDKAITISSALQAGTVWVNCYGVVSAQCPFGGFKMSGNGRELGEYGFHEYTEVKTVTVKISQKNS
# Method in brief: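 Purified human ALDH1A1 (5 μg/mL) in […] pH 7.4 with 200 mM KCl and 4 mM DTT, plus test compound at 1000 ng/mL. Pre-incubated 10 min at 37 °C, then started with NAD or […] (1 mM) as the isozyme requires. Sampled at 0–60 min into H2SO4, acetonitrile-extracted, and parent and […] measured by LC-MS/MS. Inhibition arms used anti-ALDH1A1 antibody or disulfiram. Three independent experiments; rate normalised per μg enzyme.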
# [2] = humans, after 9 mg/m^2; cited from earlier work
# ALDH5A1 = molecular target: T2, ALDH5A1 (Homo sapiens, UniProt P51649); test: Metabolism using purified ALDH isoforms: ALDH5A1; type: biochemical; settings: purified ALDH5A1, BEN 1000 ng/mL
# T2 sequence (P51649 48-535): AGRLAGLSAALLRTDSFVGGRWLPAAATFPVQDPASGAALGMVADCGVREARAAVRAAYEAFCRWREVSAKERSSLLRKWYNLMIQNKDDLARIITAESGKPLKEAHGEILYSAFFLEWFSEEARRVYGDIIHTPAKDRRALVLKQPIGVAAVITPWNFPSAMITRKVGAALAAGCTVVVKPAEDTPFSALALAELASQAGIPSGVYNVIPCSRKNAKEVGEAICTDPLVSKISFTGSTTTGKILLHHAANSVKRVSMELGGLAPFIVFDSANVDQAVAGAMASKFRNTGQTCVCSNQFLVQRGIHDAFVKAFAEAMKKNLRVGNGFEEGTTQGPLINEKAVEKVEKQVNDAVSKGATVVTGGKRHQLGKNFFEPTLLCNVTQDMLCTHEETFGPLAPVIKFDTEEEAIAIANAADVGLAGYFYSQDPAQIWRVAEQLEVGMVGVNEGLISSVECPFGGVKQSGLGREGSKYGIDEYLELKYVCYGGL
# [3] = cited from earlier work
# CYP3A = settings: preliminary experiments; cited from earlier work
# ALDH3A1 = molecular target: T3, ALDH3A1 (Homo sapiens, UniProt P30838); test: Metabolism using purified ALDH isoforms: ALDH3A1; type: biochemical; settings: purified ALDH3A1, BEN 1000 ng/mL
# T3 sequence (P30838 1-453): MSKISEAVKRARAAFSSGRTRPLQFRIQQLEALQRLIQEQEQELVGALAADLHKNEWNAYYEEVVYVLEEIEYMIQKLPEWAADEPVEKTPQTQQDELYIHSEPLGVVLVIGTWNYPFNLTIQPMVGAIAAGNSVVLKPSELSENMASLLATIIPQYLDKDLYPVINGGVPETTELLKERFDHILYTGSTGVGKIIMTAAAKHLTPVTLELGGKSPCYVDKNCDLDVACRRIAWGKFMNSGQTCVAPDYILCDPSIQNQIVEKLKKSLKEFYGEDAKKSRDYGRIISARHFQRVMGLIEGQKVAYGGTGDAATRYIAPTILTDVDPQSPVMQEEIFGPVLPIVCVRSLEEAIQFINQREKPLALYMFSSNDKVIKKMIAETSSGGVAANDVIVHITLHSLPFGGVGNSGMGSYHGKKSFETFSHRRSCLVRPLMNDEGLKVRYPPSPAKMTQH
# RBCs [4] = test: Apparent Vmax and Km determination in 10% RBCs in plasma; type: in vitro ADME, human
# RXF-393 = settings: mice, RXF-393 implanted subcutaneously or orthotopically under the renal capsule; cited from earlier work
# [5] = but not plasma; cited from earlier work
# [6] = preliminary experiments; cited from earlier work
# ALDH2 = molecular target: T4, ALDH2 (Homo sapiens, UniProt P05091); test: Metabolism using purified ALDH isoforms: ALDH2; type: biochemical; settings: purified ALDH2, BEN 1000 ng/mL
# T4 sequence (P05091 18-517): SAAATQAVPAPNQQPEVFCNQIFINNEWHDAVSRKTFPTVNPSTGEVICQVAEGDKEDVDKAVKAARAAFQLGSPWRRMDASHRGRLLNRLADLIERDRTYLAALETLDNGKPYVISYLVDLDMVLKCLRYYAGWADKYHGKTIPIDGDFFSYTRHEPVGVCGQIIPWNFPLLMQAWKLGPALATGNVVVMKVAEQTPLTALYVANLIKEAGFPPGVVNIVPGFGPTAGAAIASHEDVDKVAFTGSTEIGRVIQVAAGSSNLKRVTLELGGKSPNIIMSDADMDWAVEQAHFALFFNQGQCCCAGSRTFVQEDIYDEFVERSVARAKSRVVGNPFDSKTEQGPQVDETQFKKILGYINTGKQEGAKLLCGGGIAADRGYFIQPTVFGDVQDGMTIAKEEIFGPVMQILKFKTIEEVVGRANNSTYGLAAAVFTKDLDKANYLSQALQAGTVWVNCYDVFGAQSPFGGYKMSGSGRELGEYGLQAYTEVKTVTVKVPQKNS
# BEN blood partitioning = type: in vitro ADME, human; settings: 50% RBCs in plasma, on ice
# Method in brief: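 Blood (50% RBCs in plasma) held on ice with 1 mM disulfiram for 10 min, then dosed with test compound at 1000 ng/mL final. Blood sampled at 5–30 min and spun at 12,000 × g for 2 min; plasma acidified with H2SO4 and analysed by LC-MS/MS. Run in parallel in 100% plasma, in triplicate. Ratio taken as plasma-only concentration divided by plasma concentration from the 50%-RBC incubation.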
# lysed RBCs = test: BEN in lysed blood; type: in vitro ADME, human
# Method in brief: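 10% RBCs in plasma lysed by three freeze-thaw cycles and incubated at 37 °C alongside unlysed cells. Test compound added at 10 μg/mL final; sampled at 5, 60, 120 and 180 min. In a cofactor arm, NADH or NADPH (500 μM final) was added to lysed RBCs and sampling ran from 5 to 120 min. Parent quantified by LC-MS/MS.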
# [7] = mice, after 20 mg/kg BEN; cited from earlier work
# RBCs [8] = type: in vitro ADME, human; settings: 10% RBCs, all incubations (with and without CO or N2), BEN 3 μg/mL
# RBCs [9] = test: Effect of RBC concentration on BEN metabolism; type: in vitro ADME, human; settings: BEN 10 μg/mL, 37 °C
# Method in brief: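 RBCs taken from the bottom of the packed layer, avoiding the buffy coat, and resuspended in plasma at 0, 0.1, 1 and 10%. Test compound spiked at 10 μg/mL and incubated at 37 °C in a shaking bath. Aliquots taken from 0 to 360 min and at 24 h; remaining parent measured by LC-MS/MS.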
# [10] = test system: renal carcinoma cells (RCC); settings: cited from earlier work
# [11] = Lot 4 +7 days (7 day old blood stored at 4 °C), 10% RBCs
# [12] = mean over the lots of Table 1, 10% RBCs
smiles,measurement,setting,value
CC1=CC(=O)c2ccccc2C1=O [menadione],inhibition of BEN metabolism compared with vehicle control,"RBCs [1]; 3 mM menadione, 1.5% DMSO v:v, 10% RBCs",DMSO alone (1.5% DMSO v:v) caused the same extent of inhibition
same,inhibition of BEN metabolism (conversion of BEN to BA) in RBC,RBCs [1]; BEN 1 μg/mL,not inhibited; also recorded: only a partial inhibitory effect
CCN(CC)C(=S)SSC(=S)N(CC)CC [disulfiram],inhibition of BEN metabolism by purified ALDH1A1,"purified human ALDH1A1; reaction mixture with 4 mM DTT, antibodies at 100x",did not inhibit
same,inhibition of BEN metabolism (conversion of BEN to BA) in RBC,RBCs [1]; BEN 1 μg/mL,inhibited; also recorded: almost complete inhibition
"Cc1cc(N(CCOS(C)(=O)=O)CCOS(C)(=O)=O)ccc1C=O [BEN, 4-[bis[2-[(methylsulfonyl)-oxy]ethyl]amino]-2-methyl-benzaldehyde]",exposures observed,[2],14.5 ng/mL
same,ability of isoform to metabolize BEN,ALDH5A1,ALDH1A1 was the only isoform that showed the ability to metabolize BEN
same,in vitro half-life in plasma,[3],22 min
same,metabolism in liver microsomal fraction,CYP3A,undergoes N-dealkylation
same,ability of isoform to metabolize BEN,ALDH3A1,ALDH1A1 was the only isoform that showed the ability to metabolize BEN
same,starting concentrations that display linear metabolism,RBCs [4]; 10% RBCs,below 400 ng/mL
same,Cl,"RBCs [4]; Lot 1 human blood, 10% RBCs",0.333 mL/min
same,Km,"RBCs [4]; Lot 1 human blood, 10% RBCs",196.3 ng/mL
same,Vmax,"RBCs [4]; Lot 1 human blood, 10% RBCs",65.44 ng/mL^−1•min^−1•[10% RBC]^−1
same,Cl,"RBCs [4]; Lot 2 human blood, 10% RBCs",0.2736 mL/min
same,Km,"RBCs [4]; Lot 2 human blood, 10% RBCs",319.5 ng/mL
same,Vmax,"RBCs [4]; Lot 2 human blood, 10% RBCs",87.42 ng/mL^−1•min^−1•[10% RBC]^−1
same,Cl,"RBCs [4]; Lot 3 human blood, 10% RBCs",0.282 mL/min
same,Km,"RBCs [4]; Lot 3 human blood, 10% RBCs",256.2 ng/mL
same,Vmax,"RBCs [4]; Lot 3 human blood, 10% RBCs",72.27 ng/mL^−1•min^−1•[10% RBC]^−1
same,Cl,RBCs [4]; [11],0.1432 mL/min
same,Km,RBCs [4]; [11],699.6 ng/mL
same,Vmax,RBCs [4]; [11],100.2 ng/mL^−1•min^−1•[10% RBC]^−1
same,Cl,"RBCs [4]; Lot 4 human blood, 10% RBCs",0.1859 mL/min
same,Km,"RBCs [4]; Lot 4 human blood, 10% RBCs",609.8 ng/mL
same,Vmax,"RBCs [4]; Lot 4 human blood, 10% RBCs",113.4 ng/mL^−1•min^−1•[10% RBC]^−1
same,Cl,"RBCs [4]; Lot 5 human blood, 10% RBCs",0.1588 mL/min
same,Km,"RBCs [4]; Lot 5 human blood, 10% RBCs",481.8 ng/mL
same,Vmax,"RBCs [4]; Lot 5 human blood, 10% RBCs",76.5 ng/mL^−1•min^−1•[10% RBC]^−1
same,Cl,"RBCs [4]; Lot 6 human blood, 10% RBCs",0.1836 mL/min
same,Km,"RBCs [4]; Lot 6 human blood, 10% RBCs",371.2 ng/mL
same,Vmax,"RBCs [4]; Lot 6 human blood, 10% RBCs",68.16 ng/mL^−1•min^−1•[10% RBC]^−1
same,Average apparent Km,"RBCs [4]; human RBC, abstract",373 ng/mL
same,"Cl, Mean",RBCs [4]; [12],0.22 mL/min
same,"Vmax, Mean",RBCs [4]; [12],83.3 ng/mL^−1•min^−1•[10% RBC]^−1
same,antitumor activity,RXF-393,demonstrated antitumor activity
same,ability of isoform to metabolize BEN,"purified human ALDH1A1; purified ALDH1A1, BEN 1000 ng/mL",showed the ability to metabolize BEN
same,rate of disappearance of BEN,"purified human ALDH1A1; three independent experiments, 5 μg/mL purified enzyme, BEN 1000 ng/mL, 37 °C",0.172 ng/min/μg of enzyme and 0.224 ng/min/μg of enzyme and 0.154 ng/min/μg of enzyme
same,conversion in whole blood,[5],rapidly converted to its carboxylic acid analogue (BA)
same,metabolism in cytosolic fraction,[6],oxidized
same,ability of isoform to metabolize BEN,ALDH2,ALDH1A1 was the only isoform that showed the ability to metabolize BEN
same,time by which the equilibrium between RBCs and plasma was complete,BEN blood partitioning,≤ 5 min
same,average plasma to whole blood partition ratio,"BEN blood partitioning; disulfiram 1 mM, BEN 1000 ng/mL, triplicate",1.25 ± 0.08
same,metabolism of BEN by lysed RBCs,"lysed RBCs; 10% RBCs lysed by freeze-thaw, no cofactor added",did not metabolize BEN
same,metabolism of BEN by lysed RBCs,lysed RBCs; 10% lysed RBCs + NADH 500 μM,restored the ability of lysed RBCs to metabolize BEN
same,metabolism of BEN by lysed RBCs,lysed RBCs; 10% lysed RBCs + NADPH 500 μM,partially restored the ability of lysed RBCs to metabolize BEN
same,exposures observed,[7],16 ng/mL
same,time after which the concentration of BEN was halved,RBCs [8],approximately 60 min
same,amount of BEN remaining,"RBCs [1]; control sample without inhibitor, 10% RBCs, BEN 1 μg/mL",0.5%
same,BEN remaining,"RBCs [9]; 10% RBCs, after 6 hours",5%
same,BEN remaining,"RBCs [9]; 10% RBCs, after one hour",54%
same,BEN remaining,"RBCs [9]; no RBCs, after 6 hours",59%
same,BEN remaining,"RBCs [9]; no RBCs, after one hour",99%
same,activity in the NCI 60 cell line screen,[10],specific activity against renal carcinoma cells (RCC)
